Reference: ChEMBL document CHEMBL4145530, “Design, synthesis and pharmacological evaluation of N-benzyl-piperidinyl-aryl-acylhydrazone derivatives as donepezil hybrids: Discovery of novel multi-target anti-alzheimer prototype drug candidates” (Eur J Med Chem, 2018)
Active and inactive are the calls of the source.

Key:
[1] = Selectivity ratio of IC50 for equine serum BuChE to IC50 for electric eel AChE
Procedure, shortened: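 Ellman kinetic assay with Electrophorus electricus AChE (acetylthiocholine) and equine serum BuChE (butyrylthiocholine iodide), […]. Enzyme was preincubated 10 min with DTNB and compound in 0.1 M sodium phosphate, pH 7.4 (final DMSO <0.2%), before substrate was added. A412 was read every 12 s for 5 min at rt to give maximum velocity. IC50 is the geometric mean of 2–3 curves, each 6 concentrations in triplicate. Selectivity is IC50 BuChE/IC50 AChE.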

Mus musculus [2] = assay: Antinociceptive activity in formalin-induced Swiss mouse model of hyperalgesia assessed as time spent licking the injected paw in last phase at […], po pretreated for 1 hr followed by formalin injection and measured at 20 to 30 mins (reference value: 135.8 +/- 10.7 secs); type: functional
Mus musculus [3] = assay: (§1) Anti-inflammatory activity in C57Bl/6 mouse model of amyloid beta (1 to 42) oligomer-induced neuroinflammation assessed as inhibition of neurodegeneration in CA1 region of ipsilateral hippocampus at 100 mg/kg, ip pretreated for 1.5 hrs followed by amyloid beta (1 to 42) oligomer addition and measured after 7 days by Fluoro-Jade C staining based fluorescence microscopic assay; type: functional, organism-based
Procedure, shortened: (§2)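 C57Bl/6 male mice were dosed i.p. at 100 mg/kg 1.5 h before stereotactic right intrahippocampal Aβ1-42 oligomer injection (400 pmol/0.5 µL), with PBS as control. After 7 days, hippocampal sections were stained with Fluoro-Jade C (0.0001%) after NaOH/ethanol and permanganate steps. Five CA1 images per hippocampus were imaged under fluorescence and pixel intensity quantified, n=10.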

Mus musculus [4] = assay: Inhibition of serum COX2 level in Swiss mouse model of carragenan-induced paw edema at 100 mM/kg, po pretreated for 1 hr followed by carrageenan treatment measured after 3 hrs by ELISA; type: functional
Procedure, shortened: (§3)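 Swiss mice (n=8) received compound (100 mM/kg) or vehicle orally 1 h before intraplantar carrageenan; indomethacin was the positive control. Three hours later, blood was drawn from the heart under chloral hydrate anaesthesia and serum was collected. COX-1 and COX-2 protein was measured by sandwich ELISA read at 450 nm and expressed as percent COX level.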

Mus musculus [5] = assay: Inhibition of serum COX1 level in Swiss mouse model of carragenan-induced paw edema at 100 mM/kg, po pretreated for 1 hr followed by carrageenan treatment measured after 3 hrs by ELISA; type: functional; procedure, shortened: as §3
Mus musculus [6] = assay: as §1, with “Toxicity” for “Anti-inflammatory activity”, “induction” for “inhibition”; type: organism-based; settings: in vivo, 168 h; procedure, shortened: as §2
HepG2 = assay: Genotoxicity in human HepG2 cells assessed as induction of DNA damage by measuring comet tail moment at 20 to 40 uM by alkaline comet assay; type: toxicity, cell-based; settings: hepg2, 40 µM
Procedure, shortened: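 HepG2 cells were exposed 6 h to 20 or 40 µM, then trypsinised; viability was checked by trypan blue. Cells were embedded in low-melting agarose and lysed at 4 °C, pH 10, for 24 h. DNA was unwound 20 min in pH 13 buffer, then electrophoresed 25 V/300 mA for 25 min, neutralised and stained with SYBR Green. Tail moment was scored on 50 nuclei per slide in triplicate slides; 3 independent experiments. Doxorubicin and UV light served as positive controls.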

THP-1 = assay: Anti-inflammatory activity in human THP1 cells assessed as inhibition of LPS-induced IL-1beta production at 10 uM after 24 hrs by ELISA relative to control; type: functional; settings: THP-1, 24 h
Procedure, shortened: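 Human monocytic THP-1 cells (5×10^5 cells/mL) were given LPS 1 µg/mL with or without compound at 10 µM for 24 h. Cells were spun out at 500 × g and the medium kept at −80 °C. Secreted IL-1β and TNFα were measured with high-sensitivity ELISA. Three independent experiments.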

[7] = target: Acetylcholinesterase (Electrophorus electricus) (UniProt O42275); assay: (§4) Inhibition of electric eel AChE using acetylthiocholine iodide as substrate preincubated for 10 mins followed by substrate addition by Ellman's method
Chain of Acetylcholinesterase (Electrophorus electricus) (O42275 24-633 limits assumed): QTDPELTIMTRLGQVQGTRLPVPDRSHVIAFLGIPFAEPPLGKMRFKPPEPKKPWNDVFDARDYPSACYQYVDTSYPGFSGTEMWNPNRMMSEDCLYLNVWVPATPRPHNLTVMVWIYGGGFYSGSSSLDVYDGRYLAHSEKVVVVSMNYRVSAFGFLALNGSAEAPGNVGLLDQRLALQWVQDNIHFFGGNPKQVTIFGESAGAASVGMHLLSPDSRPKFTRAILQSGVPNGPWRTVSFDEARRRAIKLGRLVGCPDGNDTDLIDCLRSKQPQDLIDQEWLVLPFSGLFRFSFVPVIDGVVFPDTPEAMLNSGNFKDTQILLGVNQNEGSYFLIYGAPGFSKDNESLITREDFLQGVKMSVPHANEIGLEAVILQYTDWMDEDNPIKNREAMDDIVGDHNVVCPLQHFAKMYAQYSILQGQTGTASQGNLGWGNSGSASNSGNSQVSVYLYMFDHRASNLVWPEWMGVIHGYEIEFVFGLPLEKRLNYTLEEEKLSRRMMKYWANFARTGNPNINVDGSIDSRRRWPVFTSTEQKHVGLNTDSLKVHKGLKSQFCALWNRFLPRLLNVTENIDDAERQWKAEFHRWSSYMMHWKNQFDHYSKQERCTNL

Acetylcholinesterase = Acetylcholinesterase (Electrophorus electricus, UniProt O42275); assay: as §4
Chain of Acetylcholinesterase (O42275 whole entry): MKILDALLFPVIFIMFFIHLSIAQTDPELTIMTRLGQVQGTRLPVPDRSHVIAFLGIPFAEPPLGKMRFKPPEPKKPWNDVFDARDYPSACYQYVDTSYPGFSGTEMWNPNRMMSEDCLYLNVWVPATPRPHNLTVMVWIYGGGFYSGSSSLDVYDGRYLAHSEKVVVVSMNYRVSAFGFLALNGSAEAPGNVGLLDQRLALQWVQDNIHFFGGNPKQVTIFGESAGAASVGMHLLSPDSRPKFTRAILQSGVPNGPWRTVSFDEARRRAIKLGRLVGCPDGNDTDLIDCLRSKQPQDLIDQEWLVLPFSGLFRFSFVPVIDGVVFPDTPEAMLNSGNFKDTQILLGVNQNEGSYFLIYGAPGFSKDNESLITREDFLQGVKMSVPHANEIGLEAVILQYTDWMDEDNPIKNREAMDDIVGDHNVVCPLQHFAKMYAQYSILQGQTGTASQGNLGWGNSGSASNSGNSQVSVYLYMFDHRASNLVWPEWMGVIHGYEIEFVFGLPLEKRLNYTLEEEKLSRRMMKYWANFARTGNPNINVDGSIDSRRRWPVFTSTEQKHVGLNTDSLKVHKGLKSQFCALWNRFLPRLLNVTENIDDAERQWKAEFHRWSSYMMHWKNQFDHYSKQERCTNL

Mus musculus [8] = assay: Antinociceptive activity in carrageenan-induced Swiss mouse model of mechanical hyperalgesia assessed as mechanical hyperalgesic index pretreated orally for 1 hr followed by carrageenan challenge by Von Frey filament assay; type: functional
Procedure, shortened: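 Swiss mice were placed in wire-screen acrylic boxes 60 min before testing. Vehicle, compound or indomethacin was given orally 1 h before intraplantar carrageenan. Mechanical threshold was found by the von Frey up-and-down method, with at least 6 trials at 10 s intervals, raising filament mass until paw withdrawal. Results are given as threshold in grams; n=8.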

Mus musculus [9] = assay: Antinociceptive activity in formalin-induced Swiss mouse model of hyperalgesia assessed as time spent licking the injected paw in early phase at 100 mM/kg, po pretreated for 1 hr followed by formalin injection and measured up to 5 mins (reference value: 74 +/- 7.7 secs); type: functional
SH-SY5Y = assay: Neuroprotection in human SH-SY5Y cells assessed as inhibition of amyloid beta (1 to 42) oligomer-induced early neurotoxic event by measuring decrease in MTT formazan exocytosis at 10 uM after 4 hrs by microscopic method; type: functional, cell-based
Procedure, shortened: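 SH-SY5Y cells (3×10^4/well) were grown 24 h, then co-treated with compound and Aβ1-42 oligomers (10 µM) for 4 h at 37 °C. Medium was replaced by MTT in PBS for 2 h. Needle-like exocytosed formazan crystals on the cell surface were assessed by light microscopy. Three independent experiments.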

Row | SMILES | Ratio IC50 [1] | Time (Mus musculus [2]) [s] | inhibition (Mus musculus [3]) | inhibition (INH) (Mus musculus [4]) [%] | inhibition (INH) (Mus musculus [5]) [%] | Activity (Mus musculus [6]) | Activity (HepG2) | inhibition at 10 µM (THP-1) [%] | inhibition [7] | IC50 (Acetylcholinesterase) [µM] | Activity_index (Mus musculus [8]) | Time (Mus musculus [9]) [s] | inhibition (SH-SY5Y)
1 | O=C(N/N=C/c1ccc(F)cc1)c1ccc(CN2CCCC(O)C2)cc1 (centres undefined) | 4.5 | 24.17 | inactive | 25 | 34 | Toxic | Non-Toxic | 31 | Dose-dependent effect | 8.65 | 178.9 | 18.86 | –
2 | O=C(N/N=C/c1ccc(Cl)cc1)c1ccc(CN2CCCC(O)C2)cc1 (centres undefined) | 1.9 | 62.88 | Active | 42 | 27 | – | Non-Toxic | 29 | Dose-dependent effect | 25.4 | 168.3 | 14 | Active
